In PMC4519694 (Nature neuroscience, 2015):
Peptide text beside a SMILES is read from it.

Experiments:
mice = test: Forced swim test; assay type: in vivo, mouse; conditions: infusion into NAc, two-trial FST, n = 5-7 (Supplementary Fig. 12c)
Summary of the method: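 Bilateral stereotaxic infusion into NAc under isoflurane (AP +1.50 mm from bregma, ML ±1.4 mm, DV −3.90 mm), 1 µl per hemisphere of peptide (115 µM) or PKA inhibitor (45 µM). Testing followed 90 min after peptide or 45 min after inhibitor. Mice aged 10–12 weeks swam in a glass cylinder of 25°C water for 10 min, then 8 min 24 h later. Two researchers, blind to treatment, scored immobility at 2–6 min.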

humans = conditions: ref [35]–[37]; cited from earlier work
PDE4 = conditions: ref [35]–[37]; cited from earlier work
animals = conditions: ref [35]–[37]; cited from earlier work
DARPP-32 (Thr34) = test: Phospho-Thr34 DARPP-32 in striatal slices; assay type: cell-based, mouse; conditions: 50 µM roscovitine, n = 3-6
Summary of the method: (§1)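 Acute mouse striatal slices were exposed to test compound and analysed by quantitative immunoblotting. Phospho-specific signals were normalized to the corresponding total-protein blots, and loading to β-actin, GAPDH and/or coomassie staining. Values are mean ± s.e.m.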

CREB (Ser133) = test: Phospho-Ser133 CREB in striatal slices; assay type: cell-based, mouse; conditions: 50 µM roscovitine, n = 3-6
Summary of the method: (§2)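 Acute mouse striatal slices, drug-treated, analysed by quantitative immunoblot. Phospho-specific signals normalized to the matching total-protein blot; loading normalized to β-actin, GAPDH and/or Coomassie. The PDE4 PKA-site antibody was an affinity-purified polyclonal, phosphorylation state-specific. Mean ± s.e.m.; t-test or ANOVA with Bonferroni post hoc.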

synapsin (Ser9) = test: Phospho-Ser9 synapsin in striatal slices; assay type: cell-based, mouse; conditions: 50 µM roscovitine, n = 3-6
Summary of the method: as §2

[1] = test system: AMPA receptor subunit GluR1 (Ser845); test: Phospho-Ser845 GluR1 in striatal slices; assay type: cell-based, mouse; conditions: 50 µM roscovitine, n = 3-6
Summary of the method: as §1

cAMP in striatal slices = test: cAMP level in striatal slices; assay type: cell-based, mouse
PDE = PDE activity in striatal lysates; assay type: biochemical, mouse; conditions: n = 4 slices
NMDA receptor = NMDA receptor current, whole-cell recording in striatal neurons; assay type: cell-based, mouse; conditions: D-APV 50 µM; NMDA 100 µM; -70 mV
[2] = biological target: PDE4B1 phosphorylation by Cdk5 (Homo sapiens, UniProt Q00535); test: In vitro Cdk5-dependent phosphorylation of PDE4; assay type: biochemical, rat
Chain of PDE4B1 phosphorylation by Cdk5 (Q00535 whole entry): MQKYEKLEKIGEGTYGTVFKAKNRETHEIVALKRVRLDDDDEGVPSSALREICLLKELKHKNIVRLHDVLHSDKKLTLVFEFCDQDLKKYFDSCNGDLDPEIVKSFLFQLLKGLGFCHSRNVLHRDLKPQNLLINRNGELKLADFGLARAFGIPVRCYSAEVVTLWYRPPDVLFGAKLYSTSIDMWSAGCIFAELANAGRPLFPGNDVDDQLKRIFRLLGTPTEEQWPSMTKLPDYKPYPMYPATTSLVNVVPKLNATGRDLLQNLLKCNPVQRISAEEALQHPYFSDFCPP
Chain of PDE4B1 phosphorylation by Cdk5 (Q15078 99-307 partner limits assumed): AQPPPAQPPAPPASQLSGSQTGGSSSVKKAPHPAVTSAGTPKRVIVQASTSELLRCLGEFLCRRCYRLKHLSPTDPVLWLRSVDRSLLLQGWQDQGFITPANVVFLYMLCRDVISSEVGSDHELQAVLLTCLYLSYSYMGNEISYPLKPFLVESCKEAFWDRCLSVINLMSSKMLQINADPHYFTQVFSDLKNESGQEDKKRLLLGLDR

PDE4 (PKA site) = test: PDE4 phosphorylation at the PKA site in striatal slices; assay type: cell-based, mouse
Summary of the method: as §2

PDE4B1 (PKA site) = test: PKA-mediated PDE4 phosphorylation in PC12 cells; assay type: cell-based; conditions: FSK 10 µM, n = 8 reactions, WT vs S145A at 3 min *P = 0.0241, at 15 min ***P < 0.0001

Q: Which FST performance (mice) does the source give for “RRRRRRR- ESFLYRSDSDYDLSPKAM [poly-arginine tagged PDE4 peptide]” here?
A: Its FST performance is “analogical effect on FST performance”.

Q: With `COc1ccc(C2CNC(=O)C2)cc1OC1CCCC1` (centres unmarked) [rolipram, 4-[3-(cyclopenotoxyl)-4-methoxyphenyl]-2-pyrrolidone] as the compound, how does the antidepressant activity (humans) read?
A: Its antidepressant activity is “have antidepressant activity in humans”.

Q: And the cAMP (PDE4)?
A: The cAMP was “elevate cAMP”.

Q: What about the “behavioral responses to stressors” value (animals) of the same compound?
A: The value was “affect behavioral responses to stressors in animals”.

Q: Which results are given for `CC[C@H](CO)Nc1nc(NCc2ccccc2)c2ncn(C(C)C)c2n1` [roscovitine]?
A: phosphorylation of DARPP-32 (Thr34) (DARPP-32 (Thr34)): increased phosphorylation; PKA-dependent phosphorylation of CREB (Ser133) (CREB (Ser133)): induced PKA-dependent phosphorylation; PKA-dependent phosphorylation of synapsin (Ser9) (synapsin (Ser9)): induced PKA-dependent phosphorylation; phosphorylation of GluR1 (Ser845) [1]: increased phosphorylation; cAMP level (cAMP in striatal slices; Ros, n = 3 slices, *P = 0.0216): increase cAMP to similar levels; PDE activity (PDE; roscovitine 10 µM, *P = 0.011): attenuates PDE activity; PDE activity (PDE; roscovitine 50 µM, **P = 0.0037): attenuates PDE activity

Q: With `N[C@H](CCCP(=O)(O)O)C(=O)O` [D-APV] as the compound, how does the NMDA-evoked current (NMDA receptor) read?
A: Its NMDA-evoked current is “blocked”.

Q: Which IC50 [2] does the source give for `CC[C@H](C)[C@H](NC(=O)[C@H](CCCCN)NC(=O)[C@@H](NC(=O)[C@H](CCC(N)=O)NC(=O)[C@@H](N)CCCNC(=N)N)[C@@H](C)CC)C(=O)N[C@@H](Cc1c[nH]c2ccccc12)C(=O)N[C@@H](Cc1ccccc1)C(=O)N[C@@H](CCC(N)=O)C(=O)N[C@@H](CC(N)=O)C(=O)N[C@@H](CCCNC(=N)N)C(=O)N[C@@H](CCCNC(=N)N)C(=O)N[C@@H](CCSC)C(=O)N[C@@H](CCCCN)C(=O)N[C@@H](Cc1c[nH]c2ccccc12)C(=O)N[C@@H](CCCCN)C(=O)N[C@@H](CCCCN)C(=O)N[C@@H](CCC(=O)O)C(=O)N[C@@H](CO)C(=O)N[C@@H](Cc1ccccc1)C(=O)N[C@@H](CC(C)C)C(=O)N[C@@H](Cc1ccc(O)cc1)C(=O)N[C@@H](CCCNC(=N)N)C(=O)N[C@@H](CO)C(=O)N[C@@H](CC(=O)O)C(=O)N[C@@H](CO)C(=O)N[C@@H](CC(=O)O)C(=O)N[C@@H](Cc1ccc(O)cc1)C(=O)N[C@@H](CC(=O)O)C(=O)N[C@@H](CC(C)C)C(=O)N[C@@H](CO)C(=O)N1CCC[C@H]1C(=O)N[C@@H](CCCCN)C(=O)N[C@@H](C)C(=O)N[C@@H](CCSC)C(=O)O` [PDE4-siP] (H-RQIKIWFQNRRMKWKKESFLYRSDSDYDLSPKAM-OH) here?
A: Its IC50 is 13 µM.

Q: With `Oc1cc2c(c(Cl)c1O)CCNCC2c1ccccc1` (centres unmarked) [SKF81297] as the compound, how does the cAMP level (cAMP in striatal slices; SKF81297 (1 µM, 10 min unless stated otherwise), n = 4 slices, **P = 0.0030) read?
A: The cAMP level was “increase cAMP to similar levels”.

Q: What does the source list for `C=C[C@@]1(C)CC(=O)[C@]2(O)[C@@]3(C)[C@@H](O)CCC(C)(C)[C@@H]3[C@H](O)[C@H](OC(C)=O)[C@@]2(C)O1` [forskolin]?
A: PDE4 phosphorylation by PKA (PDE4 (PKA site); striatal slices (Supplementary Fig. 1e)): increased PDE4 phosphorylation by PKA; PKA-mediated PDE4 phosphorylation after forskolin, S145A PDE4B1 versus WT (PDE4B1 (PKA site)): reduced PKA-mediated PDE4 phosphorylation

Q: With `CCNC(=O)[C@H]1O[C@@H](n2cnc3c(N)nc(NCCc4ccc(CCC(=O)O)cc4)nc32)[C@H](O)[C@@H]1O` [CGS21680] as the compound, how does the “PKA-mediated PDE4 phosphorylation in response to CGS21680” value (PDE4 (PKA site); 5 µM, 2 min, Cdk5 cKO striatum, n = 4 slices from 2 mice, WT CGS vs cKO CGS *P = 0.0354) read?
A: Its value is “Loss of PKA-mediated PDE4 phosphorylation”.
